Activity calls are given as the source filed them. The rule behind the calls is not given here.
What was measured:
[1] = target: T1, NAD-dependent protein deacetylase sirtuin-1 (Homo sapiens) (UniProt Q96EB6); experiment: Inhibition of human N-terminal His-tagged SIRT1 expressed in Escherichia coli at 50 uM using p53 (Arg-His-Lys-Lys(Ac)) (379 to 382 residues) as substrate incubated for 3 hrs measured up to 30 mins by fluorescence assay relative to control
T1 sequence (whole entry): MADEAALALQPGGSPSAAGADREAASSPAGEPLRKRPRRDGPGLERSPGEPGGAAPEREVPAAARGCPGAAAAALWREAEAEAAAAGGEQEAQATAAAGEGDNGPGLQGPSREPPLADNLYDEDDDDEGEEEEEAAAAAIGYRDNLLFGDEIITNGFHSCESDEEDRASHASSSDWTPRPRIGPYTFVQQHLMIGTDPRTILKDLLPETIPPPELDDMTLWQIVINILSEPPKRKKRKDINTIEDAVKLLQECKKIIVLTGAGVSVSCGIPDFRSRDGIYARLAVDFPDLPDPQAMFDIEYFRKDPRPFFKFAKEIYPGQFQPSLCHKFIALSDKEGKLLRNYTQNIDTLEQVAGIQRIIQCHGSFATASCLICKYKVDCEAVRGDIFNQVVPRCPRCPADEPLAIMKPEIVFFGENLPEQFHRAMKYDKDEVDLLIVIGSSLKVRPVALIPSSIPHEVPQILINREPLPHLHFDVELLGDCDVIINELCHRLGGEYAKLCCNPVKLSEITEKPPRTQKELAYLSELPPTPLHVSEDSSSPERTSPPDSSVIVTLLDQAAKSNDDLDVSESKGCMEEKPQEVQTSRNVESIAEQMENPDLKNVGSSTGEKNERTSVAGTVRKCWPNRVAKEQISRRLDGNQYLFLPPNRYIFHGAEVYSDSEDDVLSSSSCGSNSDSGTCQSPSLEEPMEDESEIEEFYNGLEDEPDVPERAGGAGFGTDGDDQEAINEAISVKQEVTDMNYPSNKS

[2] = target: T2, NAD-dependent protein deacetylase sirtuin-2 (Homo sapiens) (UniProt Q8IXJ6); experiment: Inhibition of human N-terminal His-tagged SIRT2 expressed in Escherichia coli at 10 uM using p53 (Gln-Pro-Lys-Lys(Ac)) (317 to 320 residues) as substrate incubated for 3 hrs measured up to 30 mins by fluorescence assay relative to control
T2 sequence (whole entry): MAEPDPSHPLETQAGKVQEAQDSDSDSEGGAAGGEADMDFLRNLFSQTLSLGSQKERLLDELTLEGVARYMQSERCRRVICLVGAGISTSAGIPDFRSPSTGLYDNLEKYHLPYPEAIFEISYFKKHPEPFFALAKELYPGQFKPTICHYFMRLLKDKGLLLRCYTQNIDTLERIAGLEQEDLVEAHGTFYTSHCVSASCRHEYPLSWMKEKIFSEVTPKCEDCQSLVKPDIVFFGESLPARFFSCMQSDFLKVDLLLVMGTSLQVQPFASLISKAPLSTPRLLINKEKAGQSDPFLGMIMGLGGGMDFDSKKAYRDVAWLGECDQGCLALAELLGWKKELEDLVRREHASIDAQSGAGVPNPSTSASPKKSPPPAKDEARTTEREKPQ

N2a = experiment: Induction of neurite outgrowth in mouse Neuro2a cells at 0.2 to 2 uM measured after 24 hrs by microscopic analysis; type: functional, cell-based
Outline: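 N2a cells were plated at 1×10⁴ cells/mL in DMEM with 10% FBS, then switched to DMEM with 2% FBS for differentiation. Compound was added for 24 or 48 h and morphology scored by microscopy. A cell counted as differentiated if it had ≥1 neurite longer than twice the soma diameter; ≥100 cells were counted per condition. Triplicate experiments, mean ± SD, one-way ANOVA with Dunnett's test.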

MCF7 [3] = experiment: Growth inhibition of human MCF7 cells measured after 72 hrs by AlamarBlue assay; type: functional; details: MCF7, 72 h
Outline: (§1)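 MCF-7 cells in DMEM with 10% FBS were seeded at 1×10³ cells/well. After 24 h at 37°C, 5% CO₂, compound in medium was added at varying concentrations for 72 h. AlamarBlue was then added for 3 h and fluorescence read (ex 540/em 590 nm). Percent growth was calculated from the readings, and GI50 from the dose response. Three independent determinations.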

MCF7 [4] = experiment: Growth inhibition of human MCF7 cells at 15 uM measured after 72 hrs by AlamarBlue assay; type: functional, cell-based; outline: as §1
[5] = target: T1, NAD-dependent protein deacetylase sirtuin-1 (Homo sapiens); experiment: Inhibition of human N-terminal His-tagged SIRT1 expressed in Escherichia coli at 100 uM using p53 (Arg-His-Lys-Lys(Ac)) (379 to 382 residues) as substrate incubated for 3 hrs measured up to 30 mins by fluorescence assay relative to control
[6] = target: NAD-dependent protein deacylase sirtuin-5, mitochondrial (Homo sapiens) (UniProt Q9NXA8); experiment: Inhibition of human N-terminal His-tagged SIRT5 (37 to 310 residues) expressed in Escherichia coli at 100 uM using flour de lys succinyl as substrate incubated for 3 hrs measured up to 30 mins by fluorescence assay relative to control
MCF7 [7] = experiment: Growth inhibition of human MCF7 cells at 30 uM measured after 72 hrs by AlamarBlue assay relative to control; type: functional; details: MCF7, 72 h, read-out: GI; outline: as §1
[8] = target: T3, NAD-dependent protein deacetylase sirtuin-3, mitochondrial (Homo sapiens) (UniProt Q9NTG7); experiment: Inhibition of human N-terminal His-tagged SIRT3 (102 to 399 residues) expressed in Escherichia coli at 100 uM using p53 (Gln-Pro-Lys-Lys(Ac)) (317 to 320 residues) as substrate incubated for 3 hrs measured up to 30 mins by fluorescence assay relative to control
T3 sequence (whole entry): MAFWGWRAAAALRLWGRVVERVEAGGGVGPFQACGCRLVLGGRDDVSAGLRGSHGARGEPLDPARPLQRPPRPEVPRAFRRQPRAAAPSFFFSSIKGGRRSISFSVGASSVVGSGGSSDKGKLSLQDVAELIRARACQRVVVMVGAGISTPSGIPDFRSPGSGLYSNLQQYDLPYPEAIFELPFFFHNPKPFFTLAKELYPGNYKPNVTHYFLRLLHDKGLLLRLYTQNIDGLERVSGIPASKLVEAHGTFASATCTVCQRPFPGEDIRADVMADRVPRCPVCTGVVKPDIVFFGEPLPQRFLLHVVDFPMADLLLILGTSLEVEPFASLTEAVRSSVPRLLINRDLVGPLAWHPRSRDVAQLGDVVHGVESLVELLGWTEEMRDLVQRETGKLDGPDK

[9] = target: T2, NAD-dependent protein deacetylase sirtuin-2 (Homo sapiens); experiment: Inhibition of human N-terminal His-tagged SIRT2 expressed in Escherichia coli at 50 uM using p53 (Gln-Pro-Lys-Lys(Ac)) (317 to 320 residues) as substrate incubated for 3 hrs measured up to 30 mins by fluorescence assay relative to control
[10] = target: T2, NAD-dependent protein deacetylase sirtuin-2 (Homo sapiens); experiment: Inhibition of SIRT2 in human MCF7 cells assessed as accumulation of acetylated-alpha tubulin at 0.1 uM measured after 24 hrs by Western blot analysis relative to alpha-tubulin; type: cell-based
Outline: (§2)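 MCF-7 cells (5×10⁵ per dish) were treated 24 h, lysed in SDS buffer and protein was quantified by BCA. Equal protein was run on 5–20% SDS-PAGE and transferred to PVDF. Blots were probed for H3K9Ac, H3, acetyl-α-tubulin and α-tubulin, then given HRP secondaries and ECL detection. Acetyl/total ratios came from blot optical density.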

[11] = target: T1, NAD-dependent protein deacetylase sirtuin-1 (Homo sapiens); experiment: Inhibition of SIRT1 in human MCF7 cells assessed as H3K9Ac expression at 0.1 uM measured after 24 hrs by Western blot analysis relative to H3; type: cell-based; outline: as §2

Sequence of NAD-dependent protein deacylase sirtuin-5, mitochondrial (Homo sapiens) (Q9NXA8 37-310 limits assumed): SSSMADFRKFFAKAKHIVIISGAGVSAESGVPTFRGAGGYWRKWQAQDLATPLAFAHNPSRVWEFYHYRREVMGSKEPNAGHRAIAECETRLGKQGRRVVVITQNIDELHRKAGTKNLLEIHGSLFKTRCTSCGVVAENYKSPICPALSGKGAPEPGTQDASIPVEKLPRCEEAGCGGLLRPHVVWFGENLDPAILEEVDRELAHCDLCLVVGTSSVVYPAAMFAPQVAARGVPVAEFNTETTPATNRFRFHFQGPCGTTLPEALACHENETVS

| SMILES | inhibition [1] | inhibition [2] | also measured |
| --- | --- | --- | --- |
| C[C@H](NC(=O)[C@H](CCCCNC(=S)CNC(=O)c1ccccc1Nc1cccc(OCCc2ccccc2)c1)NC(=O)OCc1ccccc1)C(N)=O |  |  | Activity (N2a): Active; GI50 (MCF7 [3]): 8.43 µM |
| O=C(NOC1CCCCO1)c1ccccc1Nc1cccc(OCCc2ccccc2)c1 (stereo not drawn) | 8% | 54% |  |
| CCCCCCCCCCCCCC(=S)NCCCC[C@H](NC(=O)OCc1ccccc1)C(=O)Nc1ccccc1 |  |  | growth inhibition (GI) (MCF7 [4]): Active; Activity (N2a): Active |
| CC(C)(C)OC(=O)NCCCCNC(=O)CNC(=O)c1ccccc1Nc1cccc(OCCc2ccccc2)c1 | 23% | 83% |  |
| Cc1cc(C)nc(SCC(=O)Oc2cccc(Nc3ccccc3C(N)=O)c2)n1 | 7% | 26% |  |
| NC(=O)CNC(=O)c1ccccc1Nc1cccc(OCCc2ccccc2)c1 | 10% | 85% |  |
| O=C(NO)c1ccccc1Nc1cccc(OCCc2ccccc2)c1 | 13% | 68% |  |
| CCCNC(=O)c1ccccc1Nc1cccc(OCCc2ccccc2)c1 | 8% | 58% |  |
| O=C(Nc1ccccc1)c1ccccc1Nc1cccc(OCCc2ccccc2)c1 | 9% | 44% |  |
| O=C(c1ccccc1Nc1cccc(OCCc2ccccc2)c1)N1CCOCC1 | 4% | 71% |  |
| O=C(NC1CCN(Cc2ccccc2)CC1)c1ccccc1Nc1cccc(OCCc2ccccc2)c1 | 8% | 56% |  |
| C[C@H](NC(=O)c1ccccc1Nc1cccc(OCCc2ccccc2)c1)C(N)=O | 15% | 81% |  |
| O=C(O)CNC(=O)c1ccccc1Nc1cccc(OCCc2ccccc2)c1 | 8% | 50% |  |
| CCN(CC)C(=O)c1ccccc1Nc1cccc(OCCc2ccccc2)c1 | 11% | 61% |  |
| CN(C)CCNC(=O)c1ccccc1Nc1cccc(OCCc2ccccc2)c1 | 18% | 59% | inhibition [9]: 74% |
| CC(C)CCNC(=O)c1ccccc1Nc1cccc(OCCc2ccccc2)c1 | 8% | 45% | inhibition [9]: 70% |
| CONC(=O)c1ccccc1Nc1cccc(OCCc2ccccc2)c1 | 6% | 63% |  |
| O=C(NC1CCCCC1)c1ccccc1Nc1cccc(OCCc2ccccc2)c1 | 15% | 28% |  |
| NC(=O)c1ccccc1Nc1cccc(OCCc2ccc3ccccc3c2)c1 | 7% | 75% |  |
| O=C(CCCCCCC(=O)Nc1ccccc1)NO |  |  | fold change (FC) [10]: 1.61; fold change (FC) [11]: 1.3 |
| CCCCCNC(=O)c1ccccc1Nc1cccc(OCCc2ccccc2)c1 | 9% | 50% |  |

The next lines start with results.

| inhibition [1] | inhibition [2] | SMILES | also measured |
| --- | --- | --- | --- |
| 12% | 76% | O=C(NCCO)c1ccccc1Nc1cccc(OCCc2ccccc2)c1 |  |
| 12% | 77% | C#CCNC(=O)c1ccccc1Nc1cccc(OCCc2ccccc2)c1 |  |
| 12% | 70% | O=C(NCc1ccccc1)c1ccccc1Nc1cccc(OCCc2ccccc2)c1 |  |
| 2.5% | 12% | O=C(O)c1ccccc1Nc1cccc(OCCc2ccccc2)c1 |  |
| 4% | 57% | CC(C)(C)OC(=O)NCCCNC(=O)c1ccccc1Nc1cccc(OCCc2ccccc2)c1 |  |
| 12% | 90% | NC(=O)c1ccccc1Nc1cccc(OCCc2ccccc2)c1 | inhibition [5]: 17%; Activity (N2a): Active; inhibition [6]: 8%; inhibition of growth at 30 µM (MCF7 [7]): 30%; inhibition [8]: 17% |
| 19% | 68% | NC(=O)Cc1ccccc1Nc1cccc(OCCc2ccccc2)c1 |  |
| 17% | 72% | COC(=O)CNC(=O)c1ccccc1Nc1cccc(OCCc2ccccc2)c1 |  |
| 5% | 46% | O=C(NCCc1ccccc1)c1ccccc1Nc1cccc(OCCc2ccccc2)c1 |  |
| 11% | 77% | CC(C)(C)OC(=O)NCCNC(=O)c1ccccc1Nc1cccc(OCCc2ccccc2)c1 |  |
| 2% | 57% | CCCCNC(=O)c1ccccc1Nc1cccc(OCCc2ccccc2)c1 |  |
| 14% | 83% | CC(C)(C)OC(=O)NCCCCCNC(=O)CNC(=O)c1ccccc1Nc1cccc(OCCc2ccccc2)c1 |  |
